This note sets out measurements from ChEMBL document CHEMBL5154939, “Improved Binding Affinity and Pharmacokinetics Enable Sustained Degradation of BCL6 In Vivo” (J Med Chem, 2022).

Data set [1] has as its target T1, B-cell lymphoma 6 protein (Homo sapiens, UniProt P41182). Briefly: Degradation of BCL6 in human OCI-Ly1 cells incubated for 2 hrs by MSD assay. The format is cell-based. Summed up: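 Lysates were read by MSD sandwich immunoassay (goat capture, rabbit detection anti-BCL6, electrochemiluminescence). Signal was normalised to DMSO (high) and a reference degrader control at 2 μM (low). DC50 came from a four-parameter logistic fit, with Dmax reported.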

The nature of data set [2]: Cmax in BALB/c mouse at 1 mg/kg, iv or 5 mg/kg, po measured after 6 hrs post-dose by ESI-LCMS/MS based UPLC analysis. The data set is classed as ADME, organism-based. Set-up: time 6 hrs, dose 5 mg/kg, route po. The conditions noted are these: in vivo.
Data set [3] can be described thus: Passive membrane permeability of compound in phosphate buffered saline at pH 7.4 at 10 uM incubated for 16 hrs by PAMPA assay based TQ-S LC-MS/MS analysis. The format is ADME. The conditions noted are these: read-out: permeability. In a few lines:
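PAMPA with a 2% phosphatidylcholine-in-dodecane membrane. Compound at 10 µM in PBS pH 7.4 containing 1% BSA was incubated 16 h at 30 °C. Supernatants were diluted and quantified by LC-MS/MS.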
(In general: In PAMPA a lipid-coated filter parts donor from acceptor wells.)

A short description of data set [4]: Clearance in BALB/c mouse at 1 mg/kg, iv or 5 mg/kg, po measured after 6 hrs post-dose by ESI-LCMS/MS based UPLC analysis relative to hepatic blood flow. The data set is classed as ADME, organism-based. The conditions noted are these: in vivo.
The target of data set [5] is T1, B-cell lymphoma 6 protein.
Data set [6] in a line: Kinetic aqueous solubility of the compound in 1% DMSO/PBS at pH 7.4 incubated for 2 hrs by UV-vis detection based HPLC analysis. The format is physicochemical. The conditions noted are these: PBS with 1% DMSO, read-out: Kinetic_solubility. In a few lines: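 A 10 mM DMSO stock was diluted into PBS pH 7.4 to 100 µM final with 1% DMSO, shaken 2 h at 20 °C and centrifuged. The supernatant was mixed with DMSO and measured by HPLC-UV on a 5 min water:methanol gradient with 0.1% formic acid at 30 °C, against an external standard from the same stock.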

Data set [7] has as its system HT. Briefly: Downregulation of BCL6 levels in human HT cells xenografted in SCID mouse at 50 mg/kg, po bid measured for 4 to 12 hrs post-dose by capillary electrophoresis method. The data set is classed as functional, organism-based. The conditions noted are these: time lower 4.0 hrs, time upper […]. In a few lines: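 Female SCID mice bearing subcutaneous HT xenografts (10^7 cells with Matrigel) were dosed orally at 50 mg/kg BID, every 12 h, for 22 days; vehicle was DMSO/Kolliphor HS15/PEG400/1.25% HPMC. Tumours were taken 4 and 12 h after the final dose, snap-frozen and bead-homogenised in Tris/Triton lysis buffer. Lysates at 0.0875 mg/ml were run on Wes capillary electrophoresis, with BCL6 normalised to GAPDH.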
A general note: In xenograft studies the graft and the host belong to different species.

The test system of data set [8] is HT. Briefly: Antitumor activity against human HT cells xenografted in SCID mouse assessed as reduction in tumor growth at 50 mg/kg, po bid measured upto 22 days. The format is functional, organism-based. The conditions noted are these: time <= 22.0 day. Summed up:
(§1)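 HT cells grown in RPMI-1640 with 10% FBS, kept at 0.5-2 × 10^6 cells/mL. For implantation, 10^7 cells per 200 µL in serum-free RPMI plus an equal volume of Matrigel were injected subcutaneously at a single site in female SCID mice. At day 20, tumours of 0.4-0.6 cm³ were chosen, n=10 per group. Oral dosing at 50 mg/kg or vehicle was given every 12 h for 22 days (DMSO/Kolliphor HS15/PEG400/aqueous HPMC, 0.2 mL per 20 g).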

Data set [9] is described as follows: Toxicity in SCID mouse xenografted with human HT cells assessed as body weight loss at 50 mg/kg, po bid measured upto 22 days. The conditions noted are these: in vivo, 528 h, time < 22 day. The format is organism-based. In a few lines:
as §1

The subject of another data set is OCI-Ly1. Briefly: Downregulation of BCL6 levels in human OCI-Ly1 cells xenografted in SCID mouse at 50 mg/kg, po measured for 12 to 24 hrs by capillary electrophoresis method. The format is functional, organism-based. The conditions noted are these: time lower […], time upper 24.0 hrs. Summed up: (§2)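 Female SCID mice with subcutaneous OCI-Ly1 xenografts (1.5×10^7 cells in serum-free IMDM/Matrigel; tumours 0.4-0.6 cm³ at day 20) received one oral dose of 50 mg/kg or vehicle (DMSO/Kolliphor HS15/PEG400/HPMC). Groups of n=3 were sampled at 12, 16 and 24 h. Tumour lysates were analysed by Wes capillary electrophoresis, with BCL6 normalised to GAPDH.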

The nature of data set [10]: Toxicity in SCID mouse xenografted with human OCI-Ly1 cells assessed as noticeable adverse effects at 50 mg/kg, po measured for 12 to 24 hrs. The conditions noted are these: in vivo, time 12-24 hrs. The data set is classed as organism-based. Summed up:
as §2

Data set [11] is described as follows: Toxicity in BALB/c mouse at 1 mg/kg, iv or 5 mg/kg, po measured upto 24 hrs post-dose. The conditions noted are these: in vivo. The data set is classed as organism-based.

Converted amounts (≈) assume the structure as drawn. The source made the active and inactive calls. The calls are words filed in the database; no cut-off is given here. Where only a bound is given, the exact number is not on record here.

As to `Cn1c(=O)c2c(c3cc(Nc4nc(N5CCC(F)(F)[C@H](O)C5)ncc4Cl)ccc31)N[C@@H](C1CC1)C(F)(F)CO2`, the EC50 – broadly, the concentration needed to bring the measured effect to its halfway point – in data set [1] was > 2 µM. For the molecule `CC(=O)N[C@H]1C[C@@H](C)CN(c2ncc(Cl)c(Nc3ccc4c(c3)c3c(c(=O)n4C)OCC(F)(F)[C@H](C4CC4)N3)n2)C1`, the concentration giving a half-maximal response (EC50) in data set [1] is > 2 µM.

In the case of `C[C@@H]1C[C@H](N(C)C)CN(c2ncc(Cl)c(Nc3ccc4c(c3)c3c(c(=O)n4C)OCC(F)(F)[C@H](C4CC4)N3)n2)C1`, in data set [1], the 50% effective concentration (EC50) is > 2 µM.

`CC(=O)N[C@@H]1C[C@H](C)CN(c2ncc(Cl)c(Nc3ccc4c(c3)c3c(c(=O)n4C)OCC(F)(F)[C@H](C4CC4)N3)n2)C1` showed a 50% effective concentration (EC50) in [1] of 0.0022 µM. The same measure, in the same setting: the result for `Cn1c(=O)n(CCC(C)(C)O)c2cc(Nc3nc(N4CCC(F)(F)C(O)C4)ncc3Cl)ccc21` (racemic) reads 0.276 µM; that for `C[C@@H]1CCCN(c2ncc(Cl)c(Nc3ccc4c(c3)c3c(c(=O)n4C)OCC(F)(F)[C@H](C4CC4)N3)n2)C1`, 0.0326 µM. Consider `C[C@@H]1CN(c2ncc(Cl)c(Nc3ccc4c(c3)n(CCC(C)(C)O)c(=O)n4C)n2)C[C@H](C)C1(F)F`, for which, in data set [2], the highest level (Cmax) was 1.58 µM. Besides, in data set [3], the Papp at 16 h, 10 µM worked out at 330 nm/s. Also, the CLH in data set [4] was determined as 22%. Take `C[C@@H]1C[C@H](O)CN(c2ncc(Cl)c(Nc3ccc4c(c3)c3c(c(=O)n4C)OCC(F)(F)[C@H](C4CC4)N3)n2)C1`: the 50% effective concentration (EC50) in [5] and in [1] was > 2 µM each time. Further, the Papp at 16 h, 10 µM in [3] turned out to be 160 nm/s. As for `Cn1c(=O)c2c(c3cc(Nc4nc(N5CCC(F)(F)[C@@H](O)C5)ncc4Cl)ccc31)N[C@@H](C1CC1)C(F)(F)CO2`, the response in [1] was half-maximal at 0.0071 µM (EC50). Same read-out and setting: the result for `C[C@H]1C[C@@H](N(C)C)CN(c2ncc(Cl)c(Nc3ccc4c(c3)c3c(c(=O)n4C)OCC(F)(F)[C@H](C4CC4)N3)n2)C1` reads 0.0098 µM; that for `C[C@H]1C[C@H](O)CN(c2ncc(Cl)c(Nc3ccc4c(c3)c3c(c(=O)n4C)OCC(F)(F)[C@H](C4CC4)N3)n2)C1`, > 2 µM; that for `Cn1c(=O)c2c(c3cc(Nc4nc(N5CCC(F)(F)[C@H](CO)C5)ncc4Cl)ccc31)N[C@@H](C1CC1)C(F)(F)CO2`, > 2 µM. The same measure, in the same setting: the result for `C[C@@H]1C[C@@H](O)CN(c2ncc(Cl)c(Nc3ccc4c(c3)c3c(c(=O)n4C)OCC(F)(F)[C@H](C4CC4)N3)n2)C1` reads > 2 µM; that for `C[C@H]1CCCN(c2ncc(Cl)c(Nc3ccc4c(c3)c3c(c(=O)n4C)OCC(F)(F)[C@H](C4CC4)N3)n2)C1`, 0.0063 µM; that for `C[C@H]1C[C@@H](O)CN(c2ncc(Cl)c(Nc3ccc4c(c3)n(CCC(C)(C)O)c(=O)n4C)n2)C1` (relative stereo), 0.035 µM.

`Cn1c(=O)c2c(c3cc(Nc4nc(N5CCC(F)(F)[C@@H](CO)C5)ncc4Cl)ccc31)N[C@@H](C1CC1)C(F)(F)CO2`: the Papp at 16 h, 10 µM in data set [3] was determined as 210 nm/s. Besides, the midpoint of the response in data set [1], the EC50, lay at 0.0027 µM. In addition, in [6], the solubility kinetic at 2 h was found to be 13 µM (≈ 7.58 µg/mL).

For the molecule `Cn1c(=O)c2c(c3cc(Nc4nc(N5CCC[C@@H](O)C5)ncc4Cl)ccc31)N[C@@H](C1CC1)C(F)(F)CO2`, the concentration for a half-maximal effect (EC50) in [1] is > 2 µM.

With `C[C@H]1C[C@@H](O)CN(c2ncc(Cl)c(Nc3ccc4c(c3)c3c(c(=O)n4C)OCC(F)(F)[C@H](C4CC4)N3)n2)C1`, the EC50 in [5] came out at 0.001 µM; in [1] it was 0.0007 µM. Further, the outcome with HT [7], in the data set on HT [8] and in the data set on OCI-Ly1 was Active. Besides, the highest concentration (Cmax) (usually the highest concentration seen after dosing) in [2] worked out at 3.95 µM. In addition, the Activity result in data set [9], in [10] and in data set [11] was “Non-Toxic” each time. The molecule further returned a CLH in data set [4] of 6%. For `Cn1c(=O)c2c(c3cc(Nc4nc(N5CCC[C@H](O)C5)ncc4Cl)ccc31)N[C@@H](C1CC1)C(F)(F)CO2`, the EC50 in data set [1] was > 2 µM.
